ChEMBL document CHEMBL2021854, “2-Aminopyrimidine based 4-aminoquinoline anti-plasmodial agents. Synthesis, biological activity, structure-activity relationship and mode of action studies” (Eur J Med Chem, 2012)

Test system: Vaccinia virus
Test: Antiviral activity against Vaccinia virus infected in HEL cells assessed as inhibition of virus-induced cytopathogenicity after 4 days
Format: functional, organism-based
Details: Orthopoxvirus vaccinia, 96 h
In short: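 Confluent HEL or HeLa monolayers infected with 100 CCID50 of virus in the presence of varying compound concentrations.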

Structure (SMILES): CCOC(=O)c1c(C)nc(NCCNc2ccnc3cc(Cl)ccc23)nc1-c1ccccc1
- EC50: > 4 µM

Structure (SMILES): CCOC(=O)c1c(C)nc(NCCCNc2ccnc3cc(Cl)ccc23)nc1-c1ccccc1
- EC50: > 100 µM

Structure (SMILES): CCOC(=O)c1c(C)nc(NCCCCNc2ccnc3cc(Cl)ccc23)nc1-c1ccccc1
- EC50: > 100 µM

Structure (SMILES): CCOC(=O)c1c(C)nc(NCCCNc2ccnc3cc(Cl)ccc23)nc1C
- EC50: > 100 µM

Structure (SMILES): CCOC(=O)c1c(C)nc(NCCCCNc2ccnc3cc(Cl)ccc23)nc1C
- EC50: > 100 µM

Structure (SMILES): Cc1nc(NCCCNc2ccnc3cc(Cl)ccc23)nc(-c2cccc([N+](=O)[O-])c2)c1C(=O)OC(C)C
- EC50: > 4 µM

Structure (SMILES): Cc1nc(NCCNc2ccnc3cc(Cl)ccc23)nc(-c2ccccc2[N+](=O)[O-])c1C(=O)OC(C)C
- EC50: > 20 µM

Structure (SMILES): Cc1nc(NCCCCNc2ccnc3cc(Cl)ccc23)nc(-c2ccccc2[N+](=O)[O-])c1C(=O)OC(C)C
- EC50: > 4 µM

Structure (SMILES): Nc1nc2c(ncn2COCCO)c(=O)[nH]1 [ACYCLOVIR]
- EC50: > 250 µM

Structure (SMILES): Nc1nc(O)c2ncn(COC(CO)CO)c2n1 [GANCICLOVIR]
- EC50: > 100 µM
